The record followed here is ChEMBL document CHEMBL1158563, “Identification of benzimidazole-based inhibitors of the mitogen activated kinase-5 signaling pathway” (2010).

This assay deals with T1, Dual specificity mitogen-activated protein kinase kinase 5 (Homo sapiens) (UniProt Q13163).
T1 sequence (whole entry): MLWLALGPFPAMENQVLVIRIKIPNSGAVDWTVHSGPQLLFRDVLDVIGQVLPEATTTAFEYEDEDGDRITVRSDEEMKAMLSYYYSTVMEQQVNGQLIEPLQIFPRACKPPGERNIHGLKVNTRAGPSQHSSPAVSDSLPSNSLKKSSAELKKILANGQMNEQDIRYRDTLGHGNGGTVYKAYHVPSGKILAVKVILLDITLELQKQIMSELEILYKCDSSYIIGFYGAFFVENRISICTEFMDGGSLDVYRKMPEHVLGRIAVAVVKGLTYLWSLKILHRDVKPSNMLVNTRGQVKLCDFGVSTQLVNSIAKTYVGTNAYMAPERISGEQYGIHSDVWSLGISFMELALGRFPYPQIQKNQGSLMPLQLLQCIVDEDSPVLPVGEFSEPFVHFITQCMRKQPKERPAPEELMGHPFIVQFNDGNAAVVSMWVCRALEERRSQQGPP
The assay can be described thus: Inhibition of EGF-induced MEK5-mediated ERK5 phosphorylation in human HEK293 cells at 10 uM treated after 30 mins EGF challenge measured after 30 mins by Western blot analysis relative to control. It counts as cell-based. Details: scale not given: the % may be the effect or the level left. The essentials:
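HEK293 cells were grown in medium with 10% heat-inactivated FBS and 0.5% penicillin/streptomycin at 37 °C, 5% CO2. They were stimulated with 50 ng/mL EGF, then given 10 µM compound (final) 30 min later, and lysed 30 min after that in 1% Triton buffer. 60 µg protein was run on 10% SDS gels and blotted for pERK1/2 (1:1000) or pERK5 (1:500).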
Background: In western blotting, separated proteins are transferred to a membrane and probed.

The compound `c1ccc(CNc2cc(Cc3ccccc3)cc3c2ncn3C2CCCC2)cc1` displayed an Activity of 78%.

For the compound `COc1cc(NCc2ccccc2)c2ncn(Cc3ccccc3)c2c1`, the Activity came to 136%.
